Assays:
[1] = Cmax in CD1 mouse at 200 mg/kg, po administered as single dose; assay type: ADME, organism-based; parameters: dose 200 mg/kg, route oral; details: in vivo
Method in brief: (§1)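 Female CD1 mice given one oral gavage dose (30, 50 or 200 mg/kg), n=3 per test article. Blood drawn from three mice at 15, 30, 60 min and 2, 4, 6, 8, 10, 24 h after dosing. Plasma concentration measured by LCMS over 24 h.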

[2] = Cmax in CD1 mouse at 50 mg/kg, po administered as single dose; assay type: ADME, organism-based; parameters: dose 50 mg/kg, route oral; details: in vivo; method in brief: as §1
[3] = AUC in CD1 mouse at 200 mg/kg, po administered as single dose; assay type: ADME, organism-based; parameters: dose 200 mg/kg, route oral; details: plasma; method in brief: as §1
[4] = system: Liver microsomes; experiment: Intrinsic clearance in human liver microsomes after 0.5 to 4 hrs by UPLC-MS analysis; assay type: ADME, Microsome
Method in brief: (§2)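 Pooled liver microsomes (female CD-1 mouse or mixed-gender human) at 0.5 mg/mL in 0.1 M potassium phosphate pH 7.4 with EDTA, with NADPH-regenerating solutions A+B; 37 °C with shaking; quenched at 0, 0.5, 1, 2, 4 h with cold methanol containing 10 μM warfarin internal standard. UPLC-MS (SIR); k from log peak-area-ratio slope, t1/2 = 0.693/k, CLint normalised to microsomal protein; triplicate.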

[5] = system: Liver; experiment: Intrinsic clearance in CD1 mouse liver microsomes after 0.5 to 4 hrs by UPLC-MS analysis; assay type: ADME, Microsome; method in brief: as §2
[6] = AUC (infinity) in CD1 mouse at 50 mg/kg, po administered as single dose; assay type: ADME, organism-based; parameters: time infinity, dose 50 mg/kg, route oral; details: plasma; method in brief: as §1
[7] = Permeability of the compound at pH 7.4 by PAMPA; assay type: ADME
[8] = AUC in CD1 mouse at 30 mg/kg, po administered as single dose; assay type: ADME, organism-based; parameters: dose 30 mg/kg, route oral; details: plasma; method in brief: as §1
[9] = Cmax in CD1 mouse at 30 mg/kg, po administered as single dose; assay type: ADME, organism-based; parameters: dose 30 mg/kg, route oral; details: in vivo; method in brief: as §1
[10] = Permeability of the compound at pH 4.0 by PAMPA; assay type: ADME
Method in brief: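 PAMPA: compound diluted in system buffer at pH 7.4 or 4 as donor; membrane coated with GIT lipid; acceptor buffer; stirred 30 min with 40 μm aqueous boundary layer. UV spectra (250–500 nm) of reference, donor and acceptor; permeability coefficient from spectral AUCs; triplicate.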

Row | Cmax [1] | Cmax [2] | AUC(0-inf) [3] | Intrinsic clearance (CLint) [4] | Intrinsic clearance (CLint) [5] | AUC(0-inf) [6] | permeability [7] | AUC(0-inf) [8] | Cmax [9] | permeability [10] | Structure (SMILES)
1 | 39000 nM | 31000 nM | 160 µM·h | 1.2 µL/min/mg | 2.7 µL/min/mg | 71 µM·h | 670 ×10⁻⁶ cm/s |  |  |  | CCOC(=O)c1c(-c2cccc(Br)c2)[nH]c2cc(OC)c(F)cc2c1=O
2 | 1600 nM | 710 nM | 19 µM·h | 56 µL/min/mg | 6.7 µL/min/mg | 9.3 µM·h | 230 ×10⁻⁶ cm/s |  |  |  | CCOC(=O)c1c(-c2cc(F)cc(OC)c2)[nH]c2cc(OC)c(F)cc2c1=O
3 | 430 nM |  | 4.3 µM·h | 5 µL/min/mg | 5.7 µL/min/mg |  | 2900 ×10⁻⁶ cm/s | 1.7 µM·h | 230 nM |  | CCOC(=O)c1c(-c2cccc(-c3ccccc3)c2)[nH]c2cc(OC)ccc2c1=O
4 | 2400 nM |  | 10 µM·h | 5.7 µL/min/mg | 12 µL/min/mg |  | 260 ×10⁻⁶ cm/s | 5.1 µM·h | 1900 nM |  | CCOC(=O)c1c(-c2cccc(OCC)c2)[nH]c2cc(OC)ccc2c1=O
5 |  |  |  | 11 µL/min/mg | 24 µL/min/mg |  | 880 ×10⁻⁶ cm/s |  |  | 30 ×10⁻⁶ cm/s | COc1cc2[nH]c(-c3cccc(Oc4ccccc4)c3)c(C(=O)OCCCN3CCOCC3)c(=O)c2cc1F
6 |  |  |  | 3.4 µL/min/mg | 16 µL/min/mg |  |  |  |  |  | CCOC(=O)c1c(-c2cccc(Cl)c2)[nH]c2cc(OC)ccc2c1=O
7 | 5000 nM |  | 65 µM·h | 12 µL/min/mg | 12 µL/min/mg |  |  | 6.1 µM·h | 1500 nM |  | CCOC(=O)c1c(-c2ccc3c(c2)OCO3)[nH]c2cc(OC)ccc2c1=O
8 | 400 nM |  | 1 µM·h |  | 35 µL/min/mg |  | 750 ×10⁻⁶ cm/s | 0.15 µM·h | 60 nM |  | CCOC(=O)c1c(-c2cccc(Oc3ccccc3)c2)[nH]c2cc(OC)ccc2c1=O
9 | 1800 nM |  | 7.7 µM·h | 12 µL/min/mg | 39 µL/min/mg |  | 340 ×10⁻⁶ cm/s | 1.6 µM·h | 300 nM |  | CCCOc1cccc(-c2[nH]c3cc(OC)ccc3c(=O)c2C(=O)OCC)c1
10 | 66000 nM | 38000 nM | 280 µM·h | 0.5 µL/min/mg | 4 µL/min/mg | 130 µM·h | 410 ×10⁻⁶ cm/s |  |  |  | CCOC(=O)c1c(-c2cccc(Cl)c2)[nH]c2cc(OC)c(F)cc2c1=O
11 |  |  |  |  | 16 µL/min/mg |  | 560 ×10⁻⁶ cm/s |  |  |  | CCOC(=O)c1c(-c2cccc(Oc3ccccc3)c2)[nH]c2cc(OC)c(F)cc2c1=O
12 | 5800 nM |  | 7.8 µM·h | 5.7 µL/min/mg | 7.9 µL/min/mg |  |  | 8 µM·h | 8000 nM |  | CCOC(=O)c1c(-c2cccc(OC)c2)[nH]c2cc(OC)ccc2c1=O
13 |  |  |  | 4.8 µL/min/mg | 11 µL/min/mg |  | 620 ×10⁻⁶ cm/s |  |  |  | COc1cc2[nH]c(-c3cccc(Oc4ccccc4)c3)c(C(=O)OCCO)c(=O)c2cc1F

Reference: ChEMBL document CHEMBL2169740 (J Med Chem, 2012)
